Experimental data reported in ChEMBL document CHEMBL1147971, “Evaluation of N-(phenylmethyl)-4-[5-(phenylmethyl)-4,5,6,7-tetrahydro-1H-imidazo[4,5-c]pyridin-4-yl]benzamide inhibitors of Mycobacterium tuberculosis growth” (Bioorg Med Chem Lett, 2007).
≈ marks a conversion by molar mass, not a printed value. Calls of active or inactive are those of the source. The rule behind the calls is not given here.

What was measured:
[1] = system: Mycobacterium tuberculosis; assay: Antibacterial activity against Mycobacterium tuberculosis; assay type: functional
In short: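 M. tuberculosis broth cultures grown in 96-well microtitre plates with drug. Growth read indirectly by metabolic reduction of fluorescent Alamar blue. MIC taken as the minimum drug concentration giving 50% inhibition of growth.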

[2] = Permeability across artificial cell membrane; assay type: ADME; settings: for Papp: not told, read-out: permeability
In short: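 High-throughput artificial membrane assay measuring passive diffusion of compound across a phospholipid monolayer.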

[3] = system: Staphylococcus aureus; assay: Antibacterial activity against Staphylococcus aureus ATCC 29213; assay type: functional, organism-based
[4] = Cytotoxicity against HEPG2 cells; assay type: cell-based; settings: human; for cytotoxicity: read-out: Inhibition; for CC50: read-out: TC50 (the source's name)
[5] = Mycobacterium tuberculosis, read-out: MIC

SMILES	MIC [1, 5] [µM]	cytotoxicity [4] [%]	CC50 [4] [µM]	other results
COc1ccc(CNC(=O)c2ccc(C3c4nc[nH]c4CCN3Cc3cccc(Cl)c3Cl)cc2)cc1 (stereo in doubt; 9b)				MIC [1]: 63 µM (≈ 32.9 µg/mL); permeability [2]: 8 ×10⁻⁶ cm/s
COc1ccc(CNC(=O)c2ccc(C3c4nc[nH]c4CCN3Cc3cccc(Cl)c3Cl)cc2)cc1 (stereo in doubt; 8e)	32 (≈ 16.7 µg/mL)			
COc1ccc(CNC(=O)c2ccc(C3c4nc[nH]c4CCN3Cc3cc(OC)c(OC)cc3OC)cc2)cc1 (configuration not stated)	63 (≈ 34.2 µg/mL)	20	> 11.5	Activity [3]: Active
COc1ccc(CNC(=O)c2ccc(C3c4nc[nH]c4CCN3Cc3cccc(Cl)c3)cc2)cc1 (stereo in doubt; 9d)	63 (≈ 30.7 µg/mL)			Papp [2]: 21 ×10⁻⁶ cm/s
O=C(NCc1ccccc1)c1ccc(C2c3nc[nH]c3CCN2Cc2cccc(Cl)c2)cc1 (configuration not stated)	32 (≈ 14.6 µg/mL)			
O=C(NCc1ccccc1)c1ccc(C2c3nc[nH]c3CCN2Cc2cccc(Cl)c2Cl)cc1 (configuration not stated)	32 (≈ 15.7 µg/mL)			
COc1ccc(CNC(=O)c2ccc(C3c4nc[nH]c4CCN3Cc3cccc(Cl)c3)cc2)cc1 (stereo in doubt; 9c)				MIC [1]: 32 µM (≈ 15.6 µg/mL); permeability [2]: 21 ×10⁻⁶ cm/s
COc1ccc(CNC(=O)c2ccc(C3c4nc[nH]c4CCN3c3ccc4ccccc4c3)cc2)cc1 (configuration not stated)	32 (≈ 15.6 µg/mL)	25	> 12.4	
COc1ccc(CNC(=O)c2ccc(C3c4nc[nH]c4CCN3Cc3cccc(Cl)c3Cl)cc2)cc1 (stereo in doubt; 9a)				Papp [2]: 8 ×10⁻⁶ cm/s
O=C(NCc1ccccc1)c1ccc(C2c3nc[nH]c3CCN2c2ccc3ccccc3c2)cc1 (configuration not stated)	16 (≈ 7.34 µg/mL)	> 20	> 13.2	
COc1ccc(CNC(=O)c2ccc(C3c4nc[nH]c4CCN3Cc3cccc(Cl)c3)cc2)cc1 (stereo in doubt; 8f)		25	> 12.8	
